NLRP3 yeast inh = inhibitors of NALP3 inflammasome in yeast. Yeast reconstituted NLRP3/ASC/caspase-1, beta-gal luminescence, 24 h. inhibition, % at 10 µM. 0.39% of 330,000 active. AID 2825;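 active = inhibition of 50% or more; inactive = inhibition below 50%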
Beta apoptosis = blocks beta cell apoptosis; INS-1E cytokine-induced death, ATP luminescence, 48 h; percent of positive-control rescue, neutral wells zero; protection from apoptosis, % (no concentration beside the values); 0.8% of 300,000 active; AID 435005;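 active = Every replicate reaches about 75%, or at least half do and their mean reaches it too, limit read from the data; inconclusive = At least half of replicates reach the limit but their mean does not; inactive = Under half of replicates reach the limit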;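 note: higher means more ATP so stronger rescue from cytokine killing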
Mdm2 MdmX PPI = inhibitors of human Mdm2/MdmX interaction; inhibition, % at 8 µM; O15151+Q00987; 3% of 330,000 active; SaOS-2 split-luciferase Mdm2/MdmX complementation, luminescence; AID 485346;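 active = inhibition of at least 50% at 8 µM in the primary screen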
Target sequence (O15151 whole entry, looked up): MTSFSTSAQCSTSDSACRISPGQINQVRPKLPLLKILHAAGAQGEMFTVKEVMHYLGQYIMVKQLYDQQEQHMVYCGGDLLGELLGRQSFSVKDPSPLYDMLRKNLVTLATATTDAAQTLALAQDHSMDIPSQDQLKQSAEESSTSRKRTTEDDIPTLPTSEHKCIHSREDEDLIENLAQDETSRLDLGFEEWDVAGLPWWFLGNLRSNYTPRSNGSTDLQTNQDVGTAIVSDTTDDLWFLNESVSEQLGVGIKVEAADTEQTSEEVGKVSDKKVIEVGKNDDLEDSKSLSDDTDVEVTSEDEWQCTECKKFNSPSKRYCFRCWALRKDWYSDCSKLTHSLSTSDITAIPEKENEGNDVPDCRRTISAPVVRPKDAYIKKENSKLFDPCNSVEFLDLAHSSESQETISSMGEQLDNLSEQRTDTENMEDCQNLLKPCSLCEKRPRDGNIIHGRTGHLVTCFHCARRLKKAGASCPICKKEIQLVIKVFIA
Target sequence (Q00987 whole entry, looked up): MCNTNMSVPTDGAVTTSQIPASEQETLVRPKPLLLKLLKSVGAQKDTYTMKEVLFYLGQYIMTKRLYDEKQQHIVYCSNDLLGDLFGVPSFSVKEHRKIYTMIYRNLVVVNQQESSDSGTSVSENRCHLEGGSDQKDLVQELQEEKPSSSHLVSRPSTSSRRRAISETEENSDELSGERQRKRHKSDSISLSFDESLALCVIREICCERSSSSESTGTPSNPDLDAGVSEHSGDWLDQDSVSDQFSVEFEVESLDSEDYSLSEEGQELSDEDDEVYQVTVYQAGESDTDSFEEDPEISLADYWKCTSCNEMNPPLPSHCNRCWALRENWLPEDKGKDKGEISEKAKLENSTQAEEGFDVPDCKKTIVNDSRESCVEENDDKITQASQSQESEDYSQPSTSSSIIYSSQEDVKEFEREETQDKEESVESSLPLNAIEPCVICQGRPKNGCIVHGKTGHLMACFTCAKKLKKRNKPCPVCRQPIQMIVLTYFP
T cruzi inh = T. cruzi replication inhibition. T. cruzi beta-gal in NIH3T3, luminescence, 90 h. inhibition, % (concentration not given with the values). 1.4% of 300,000 active;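 active = mean inhibition across valid replicates above about 55%, limit read from the data; inconclusive = mean below that limit but half or more replicates reach it; inactive = mean below it, under half of replicates reach it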;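 note: signal also drops with host cell toxicity which is not excluded here; higher percent means less beta-gal luminescence so fewer parasites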
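Read-out: Parasite load inhibition, % | Test system: Mouse NIH/3T3 fibroblasts infected with β-gal-expressing T. cruzi Tulahuen C4 | Amount: 5,000 cells/well | Medium: DMEM, 2% fetal bovine serum | Signal: GalScreen β-gal luminescence, detergent lysis, 60 min | Timing: 3 h attach, ≥90 h co-culture | Also added: Tulahuen C4 trypomastigotes, 5000/well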
CSC inhib = blocks cancer stem cells. inhibition, % at 7.5 µM. cancer stem cell-like cells viability, luminescence. 1.1% of 300,000 active. AID 2717; in the data active = inhibition above about 75%; inconclusive = no clear call, values can overlap the other calls; tested in HMLE shEcad cells
Calb FLC = affects C. albicans growth with fluconazole. AID 1979. 0.57% of 300,000 active. growth inhibition, % (concentration not given with the values). C. albicans CaCi-2 + fluconazole, Alamar Blue growth, 48 h;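 active = growth inhibition above about 58% in most replicates, limit read from the data, passing the limit was not always enough; inconclusive = exactly half the replicates above a set limit; inactive = most replicates below a set limit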;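 note: all wells also contain fluconazole at 8 µg/ml as a sub-toxic cotreatment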
Mdm2-MdmX conf = human Mdm2/MdmX binding inhibition, confirmed. 55% of 10,000 active. shares compounds with Mdm2 MdmX PPI. luminescent assay. inhibition, % at 8 µM; in the data active = inhibition above about 40%
Full FLuc ctr = counter-screen for Mdm2/MdmX inhibitors: full-length luciferase | shares compounds with Mdm2 MdmX PPI | SaOS-2 full-length luciferase counterscreen, luminescence | inhibition, % at 8 µM | 77% of 6,200 active;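 active = mean inhibition at 8 µM reaching about 37%, which flags the compound as non-specific, limit read from the data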;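 note: p53-null SaOS-2 cells with luciferase driven by a doxycycline-inducible promoter; compound on cells about two nights before reading with doxycycline added after day one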
Each line names hits and unclear results; the compound was inactive in the other large screens (follow-up assays come after a bar, where shown). In the library only some 5.3% were active in any assay of this set; here they are far more common.

COc1cc(OC)cc(C(=O)N2CCN(C(=O)c3cccc(F)c3)CC2)c1	none
O=C(COc1cccc2ccccc12)NNC(=O)Nc1ccccc1	none
O=C(CN1c2ccccc2Sc2ccccc21)NNC(=O)Nc1ccc(Cl)cc1	Mdm2 MdmX PPI 54 (no result: Beta apoptosis, CSC inhib) | Mdm2-MdmX conf inactive | Full FLuc ctr 54
c1ccc(-c2n[nH]nc2-c2ccccc2)cc1	none
O=[N+]([O-])c1ccc(N=Nc2c(O)[nH]c3ccc(F)cc23)cc1	Mdm2 MdmX PPI 54 | Mdm2-MdmX conf inactive
COc1ccc(C(CCNCc2ccc(N(C)C)cc2)c2ccccc2)cc1 (stereo not given)	none
CCN(C[C@H]1N[C@@](CC)(C(=O)OC)[C@H]2C(=O)N(Cc3ccccc3)C(=O)[C@@H]12)S(=O)(=O)c1ccc(-c2ccccc2)cc1	Mdm2 MdmX PPI 80 (no result: T cruzi inh, CSC inhib, Calb FLC) | Mdm2-MdmX conf 79 | Full FLuc ctr inactive
Cc1cccc(/C(N)=N/OC(=O)c2cccc3ccccc23)c1	Mdm2 MdmX PPI 100 | Mdm2-MdmX conf 78 | Full FLuc ctr 108
c1ccc(-c2cc(-c3nnc4n3N=C(c3ccc5ccccc5c3)CS4)[nH]n2)cc1	Mdm2 MdmX PPI 57, T cruzi inh 59, CSC inhib 92 | Mdm2-MdmX conf 78 | Full FLuc ctr 76
COc1ccccc1OCCN1C(=O)S/C(=C\c2ccco2)C1=O	none
Cc1c(S(=O)(=O)Nc2cc(Cl)ccc2Cl)c(=O)n(C)c(=O)n1C	none
CCN(CC)S(=O)(=O)c1ccc(NC(=O)c2cc(-c3cccs3)nc3ccccc23)cc1	Mdm2 MdmX PPI 50.2 | Mdm2-MdmX conf inactive
O=C(Nc1ccncc1)c1ccc2c(c1)OCCO2	none
c1nnnn1C12CC3CC(CC(C3)C1)C2	none
Cc1ccc(CN2CC(C(=O)Nc3ncc(C)s3)CC2=O)cc1 (stereo not given)	Mdm2 MdmX PPI 61 (no result: Beta apoptosis, T cruzi inh, CSC inhib, Calb FLC) | Mdm2-MdmX conf 59 | Full FLuc ctr 66
COc1ccc(C(=O)O)c(OC)n1	none
O=S(=O)(C/C(=C/CO)S(=O)(=O)c1ccccc1)c1ccccc1	Beta apoptosis 90, Mdm2 MdmX PPI 89, T cruzi inh 62 | Mdm2-MdmX conf 96 | Full FLuc ctr 51
COc1ccc(C(CNC(=O)CNC(=O)c2cccc(Cl)c2)N2CCCC2)cc1 (stereo not given)	none (no result: T cruzi inh, CSC inhib, Calb FLC)
COc1ccccc1-c1c(C)nn2c(N3CCC(C(N)=O)CC3)cc(C)nc12	none
CCN(CC)c1ccc(Nc2nc(N3CCOCC3)c3ccccc3n2)cc1	none
Cc1ccc(C(=O)c2cnc3cc4c(cc3c2S(=O)(=O)c2ccccc2)OCCO4)cc1	Mdm2 MdmX PPI 61 (no result: Beta apoptosis, CSC inhib) | Mdm2-MdmX conf 42 | Full FLuc ctr 52
Cc1cccc(CS(=O)(=O)c2ncc(Cl)c(C(=O)NCc3ccccc3)n2)c1	Mdm2 MdmX PPI 83 | Mdm2-MdmX conf 66 | Full FLuc ctr inactive
COc1ccc(OC)c(C2CC(=O)c3c([nH]c(C(=O)OCC4CCCO4)c3C)C2)c1 (stereo not given)	none
O=C(Nc1cccc(-c2csc(Nc3cccc(C(F)(F)F)c3)n2)c1)c1cc([N+](=O)[O-])cc(C(F)(F)F)c1	Mdm2 MdmX PPI 63.8 | Mdm2-MdmX conf inactive
COc1cccc(CNC(=O)CCNC(=O)N2CCn3c2nc2ccccc23)c1	none
CC(=O)Nc1nonc1-c1nc2ccccc2n1Cc1ccccc1	Mdm2 MdmX PPI 70 | Mdm2-MdmX conf 66 | Full FLuc ctr 118
COc1ccc(-n2nc3c(N4CCC(C(=O)NCCc5ccccc5C)CC4)nnc(C)c3c2C)cc1	CSC inhib inconclusive
Cc1nnc(NC(=O)CC(C)c2ccccc2)s1 (stereo not given)	none
O=C(O)c1cccc(NC(=S)NC(NC(=O)c2cccc([N+](=O)[O-])c2)C(Cl)(Cl)Cl)c1 (stereo not given)	none
COc1cc2cc(CN(CCc3cccc(C)c3)C(=S)NCCCN(C)C)c(=O)[nH]c2cc1OC	Mdm2 MdmX PPI 52 | Mdm2-MdmX conf inactive
C/C(=N\NC(=O)c1cc(Br)ccc1O)c1ccccn1	Beta apoptosis 105.2, Mdm2 MdmX PPI 57.5, CSC inhib 96.0 | Mdm2-MdmX conf inactive | Full FLuc ctr 49.6
COc1cc(CN2CCN(Cc3ccc(C(F)(F)F)cc3)CC2)cc(OC)c1OC	none
Cc1[nH]nc2ncc(C(=O)c3ccccc3O)cc12	Mdm2 MdmX PPI 81 | Mdm2-MdmX conf 81 | Full FLuc ctr inactive
NC(=S)N=Nc1c(O)n(Cc2ccc(F)cc2)c2ccccc12	none
